Test [1] concerns HL-60. Put plainly: Cell cycle arrest in human HL60 cells assessed as accumulation at G1 phase at 25 uM incubated for 24 hrs by flow cytometry (reference value: 35.96 +/- 1.63%). In kind it is functional.
Test [2] deals with HL-60. Put plainly: Cell cycle arrest in human HL60 cells assessed as accumulation at G2/M phase at 15 uM incubated for 72 hrs by flow cytometry (reference value: 12.68 +/- 3.21%). It is filed as functional. On the technique in general: A flow cytometer gives signals particle by particle.
For test [3], the system named is HL-60. Briefly: Cell cycle arrest in human HL60 cells assessed as accumulation at G1 phase at 15 uM incubated for 24 hrs by flow cytometry (reference value: 35.96 +/- 1.63%). In kind it is functional.
The subject of test [4] is HL-60. Put plainly: Cell cycle arrest in human HL60 cells assessed as accumulation at S phase at 5 uM incubated for 72 hrs by flow cytometry (reference value: 40.30 +/- 3.15%). It is filed as functional.
Test [5] concerns HL-60. Put plainly: Cell cycle arrest in human HL60 cells assessed as accumulation at G1 phase at 5 uM incubated for 24 hrs by flow cytometry (reference value: 35.96 +/- 1.63%). It is filed as functional.
In test [6] the test system is HL-60. Put plainly: Cell cycle arrest in human HL60 cells assessed as accumulation at S phase at 5 uM incubated for 24 hrs by flow cytometry (reference value: 44.41 +/- 0.77%). It is filed as functional.
Test [7] has as its system HL-60. Put plainly: Cell cycle arrest in human HL60 cells assessed as accumulation at G1 phase at 5 uM incubated for 48 hrs by flow cytometry (reference value: 38.29 +/- 0.22%). It is filed as functional.
Test [8] deals with HL-60. Put plainly: Induction of apoptosis in human HL60 cells at 5 to 25 uM incubated for 48 hrs by AnnexinV/propidium iodide staining method. It is filed as functional, cell-based. Summed up: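 HL-60 cells (1.5 × 10^5) were treated at 5–25 µM for 24, 48 or 72 h and harvested. They were stained with Annexin V-FITC for 10 min in HEPES/CaCl2/NaCl binding buffer, washed, briefly stained with PI (1 mg/mL) and analysed by flow cytometry for apoptosis and necrosis. Mean ± SD, n ≥ 3.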

Test [9] has as its system HL-60. Briefly: Cell cycle arrest in human HL60 cells assessed as accumulation at G2/M phase at 25 uM incubated for 24 hrs by flow cytometry (reference value: 19.62 +/- 0.96%). In kind it is functional.
In test [10] the test system is HL-60. Put plainly: Cell cycle arrest in human HL60 cells assessed as accumulation at S phase at 25 uM incubated for 72 hrs by flow cytometry (reference value: 40.30 +/- 3.15%). In kind it is functional.
Test [11] deals with HL-60. Briefly: Antiproliferative activity against human HL60 cells assessed as cell number at 5 uM incubated for 72 hrs by Coulter counting method. It is filed as functional. Put shortly: (§1)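 HL-60 cells in RPMI with 10% heat-inactivated FCS, antibiotics and amphotericin, 37 °C, 5% CO2, seeded in 60 mm dishes. Compound added at 5, 15 or 25 µM for 24, 48 or 72 h. Absolute cell counts taken by Coulter counter and expressed as percentage of untreated control. Mean ± SD of at least three independent experiments; one-way ANOVA with Tukey test, p < 0.05.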

Test [12] deals with HL-60. Put plainly: Antiproliferative activity against human HL60 cells assessed as cell number at 5 uM incubated for 24 hrs by Coulter counting method. It is filed as functional. Put shortly:
as §1

In test [13] the test system is HL-60. Put plainly: Antiproliferative activity against human HL60 cells assessed as cell number at 15 uM incubated for 72 hrs by Coulter counting method. It is filed as functional. Put shortly: as §1
Test [14] relates to HL-60. Put plainly: Cell cycle arrest in human HL60 cells assessed as accumulation at G2/M phase at 5 uM incubated for 48 hrs by flow cytometry (reference value: 16.42 +/- 1.03%). It is filed as functional.
For test [15], the system named is HL-60. Briefly: Cell cycle arrest in human HL60 cells assessed as accumulation at G2/M phase at 15 uM incubated for 48 hrs by flow cytometry (reference value: 16.42 +/- 1.03%). In kind it is functional.
For test [16], the system named is HL-60. Briefly: Cell cycle arrest in human HL60 cells assessed as accumulation at G1 phase at 5 uM incubated for 72 hrs by flow cytometry (reference value: 47.02 +/- 6.19%). In kind it is functional.
The target of test [17] is T1, DNA topoisomerase 1 (Homo sapiens) (UniProt P11387).
T1 sequence (whole entry): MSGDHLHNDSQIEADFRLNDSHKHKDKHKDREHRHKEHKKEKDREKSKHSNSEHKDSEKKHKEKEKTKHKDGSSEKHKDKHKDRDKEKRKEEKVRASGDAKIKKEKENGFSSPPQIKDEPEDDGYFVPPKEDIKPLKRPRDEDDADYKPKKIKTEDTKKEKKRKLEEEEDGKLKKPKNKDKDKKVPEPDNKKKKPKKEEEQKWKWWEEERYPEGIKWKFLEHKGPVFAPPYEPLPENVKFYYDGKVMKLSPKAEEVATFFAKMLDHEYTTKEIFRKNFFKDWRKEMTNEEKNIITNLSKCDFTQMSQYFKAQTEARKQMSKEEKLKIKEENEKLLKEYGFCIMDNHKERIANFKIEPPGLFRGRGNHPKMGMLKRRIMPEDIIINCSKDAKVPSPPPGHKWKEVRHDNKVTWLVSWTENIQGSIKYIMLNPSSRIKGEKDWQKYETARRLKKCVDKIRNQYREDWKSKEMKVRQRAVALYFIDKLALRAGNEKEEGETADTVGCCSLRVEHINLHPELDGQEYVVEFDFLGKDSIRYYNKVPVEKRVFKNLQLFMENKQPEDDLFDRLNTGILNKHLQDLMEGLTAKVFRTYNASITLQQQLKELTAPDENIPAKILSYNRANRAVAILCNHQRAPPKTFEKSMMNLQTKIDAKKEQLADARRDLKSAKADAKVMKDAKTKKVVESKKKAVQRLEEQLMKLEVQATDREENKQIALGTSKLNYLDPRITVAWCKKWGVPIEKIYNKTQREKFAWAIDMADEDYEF
Put plainly: Inhibition of human topoisomerase 1 assessed as reduction in pBR322 DNA relaxation of relaxation at 5 uM by DNA unwinding assay.

For test [18], the system named is HL-60. Briefly: Cell cycle arrest in human HL60 cells assessed as accumulation at G1 phase at 15 uM incubated for 72 hrs by flow cytometry (reference value: 47.02 +/- 6.19%). It is filed as functional.
In test [19] the test system is HL-60. Put plainly: Cell cycle arrest in human HL60 cells assessed as accumulation at G1 phase at 15 uM incubated for 48 hrs by flow cytometry (reference value: 38.29 +/- 0.22%). It is filed as functional.
In test [20] the test system is Nucleic Acid. Put plainly: Binding affinity to calf thymus DNA assessed as hypochromacity at 12.8 uM by UV-visible absorption spectroscopy. The note with it: Bos taurus.
The test system of test [21] is HL-60. Put plainly: Antiproliferative activity against human HL60 cells assessed as cell number at 25 uM incubated for 48 hrs by Coulter counting method. It is filed as functional. Put shortly: as §1
The test system of test [22] is Nucleic Acid. Briefly: Binding affinity to calf thymus DNA at 11 to 58 uM by LD spectroscopy. It is filed as nucleic-acid assay. The note with it: Bos taurus. Put shortly: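 Flow LD spectra were recorded in a Couette cell (1 mm path) from 210 to 550 nm at 25 °C in 10 mM Tris. ctDNA was modified by compound at 11–58 × 10^-6 M.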

Data on 2 compounds can be found in ChEMBL document CHEMBL2169850, “3,6-bis(3-alkylguanidino)acridines as DNA-intercalating antitumor agents” (Eur J Med Chem, 2012).

Each structure is given as a SMILES string. The source made the active and inactive calls. The rule behind the calls is not given here.

Turning to `CCNC(=N)Nc1ccc2cc3ccc(NC(=N)NCC)cc3nc2c1.Cl.Cl.O`, the result in the test on HL-60 [1], in the test on HL-60 [2], in the test with HL-60 [3], in the test on HL-60 [4], with HL-60 [5] and in the test with HL-60 [6] was inactive. The result in the test with HL-60 [7], in the test on HL-60 [8], in the test on HL-60 [9], in the test on HL-60 [10], in the test with HL-60 [14] and in the test with HL-60 [15] was inactive. Further, the result in the test on HL-60 [16], in the test with HL-60 [18] and in the test on HL-60 [19] was inactive. For the same compound, the Activity in the test with HL-60 [11] stood at 79.32%; with HL-60 [12] it was 71.7%; in the test on HL-60 [13], 84.97%; in the test with Nucleic Acid [20], 23%; with HL-60 [21] it was 86.85%. Further, the result (in test [17]; in the test with Nucleic Acid [22]) was Active.

In the case of `CCCCCCNC(=N)Nc1ccc2cc3ccc(NC(=N)NCCCCCC)cc3nc2c1.Cl.Cl.O`, the Activity in the test on HL-60 [1] was found to be 51.52%; in the test with HL-60 [2] it was 5.85%; in the test with HL-60 [3], 41.77%; with HL-60 [4], 43.6%; in the test on HL-60 [5] it was 36.31%; with HL-60 [6], 47.31%. Further, the Activity in the test with HL-60 [7] is 45.1%; in the test with HL-60 [9], 10.37%; in the test on HL-60 [10], 22.5%; in the test on HL-60 [11], 57.54%; in the test with HL-60 [12], 73.7%; with HL-60 [13] it was 33.13%. Besides, the Activity in the test with HL-60 [14] came out at 11.36%; in the test on HL-60 [15], 8.11%; with HL-60 [16], 48.93%; in the test on HL-60 [18], 70.31%; in the test with HL-60 [19] it was 64.37%; with Nucleic Acid [20] it was 42%. Also, the Activity in the test with HL-60 [21] is 40.67%. For the same compound, the outcome (in the test on HL-60 [8]; in test [17]; with Nucleic Acid [22]) was Active.
